Assay outcomes (PubChem)
RGS4 inh – inhibitors of human RGS4; P49798; HEK293 M3R/RGS4 inducible, Fluo-4 calcium flux; stronger effect = higher value; triggered by carbachol at its EC20; B-score at 10 µM; 310,000 tested, 0.45% active; AID 463165;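 active means B-score, a plate-corrected calcium signal, over three deviations above library mean, with baseline fluorescence within five deviations of library mean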;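 further: RGS4 expression induced by doxycycline in cells with stable M3 receptor; B-score is computed from the integrated fluorescence ratio over baseline after carbachol; higher B-score means a larger calcium signal and so more RGS4 inhibition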
Target sequence (P49798 whole entry, looked up): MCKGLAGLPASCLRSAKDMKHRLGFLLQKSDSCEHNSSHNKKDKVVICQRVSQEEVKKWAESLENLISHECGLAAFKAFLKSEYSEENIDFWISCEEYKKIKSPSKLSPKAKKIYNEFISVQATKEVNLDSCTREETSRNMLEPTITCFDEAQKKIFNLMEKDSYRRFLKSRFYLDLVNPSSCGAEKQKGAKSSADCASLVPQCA
RGS4 pot – RGS4 potentiation or activation. HEK293 M3R/inducible RGS4, carbachol calcium flux Fluo4; stronger effect = lower value. B-score at 10 µM. 310,000 tested, 0.92% active. AID 463111;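 active means B-score of the integrated calcium signal more than 4 SD below the library mean, with starting fluorescence not abnormally high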;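 further: negative B-score means reduced calcium response which marks RGS4 activation or potentiation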
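Test system: HEK293 cells with stable M3R and inducible RGS4; also added: carbachol at ECmax as muscarinic agonist stimulus; schedule: dye loading 30 min 37 °C, buffer rest 30 min RT; technique: kinetic calcium fluorescence imaging with Fluo4-AM dye, 2 µM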
MrgX1 allo act – allosterically activates human MrgX1 receptor signaling | Q96LB2 | AID 588675 | B-score at 10 µM | 310,000 tested, 0.63% active | MrgX1-HEK293, Fluo-4 calcium flux, FDSS; stronger effect = higher value;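 active means plate-corrected calcium response at least 3 library SD above typical, normal starting fluorescence, not activating the receptor alone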;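 further: compound read alongside a low EC10 to EC30 dose of BAM8-22 agonist; peak minus trough fluorescence over baseline measured at the second addition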
Target sequence (Q96LB2 whole entry, looked up): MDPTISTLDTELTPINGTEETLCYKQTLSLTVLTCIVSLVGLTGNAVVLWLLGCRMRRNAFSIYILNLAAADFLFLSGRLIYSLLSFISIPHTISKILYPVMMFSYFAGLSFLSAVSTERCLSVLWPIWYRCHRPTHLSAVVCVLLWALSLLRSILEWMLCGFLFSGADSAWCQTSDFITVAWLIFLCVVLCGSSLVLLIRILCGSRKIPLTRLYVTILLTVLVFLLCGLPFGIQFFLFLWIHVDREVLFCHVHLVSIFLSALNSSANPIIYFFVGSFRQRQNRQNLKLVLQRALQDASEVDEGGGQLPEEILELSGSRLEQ
PHOSPHO1 block – blocks human PHOSPHO1 phosphatase activity; Q8TCT1; recombinant PHOSPHO1, absorbance phosphatase assay; inhibition, % at 13.3 µM; 290,000 tested, 1.1% active; in the data active means inhibition above about 60%
MrgX1 agonist – human MrgX1 receptor agonism, primary screen. Q96LB2. MrgX1-HEK293 cells, Fluo-4 calcium fluorescence, agonist mode; stronger effect = higher value. B-score at 10 µM. 310,000 tested, 0.44% active;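 active means calcium response B-score plate-corrected fluorescence ratio at least 3 library SD, with starting fluorescence B-score inside 5 SD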
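Material: MrgX1-expressing HEK293 cells; input: 15,000 cells per well; doses: test compound given as first of three sequential additions; schedule: overnight plating before 1 h dye loading; technique: Fluo-4 NW calcium-flux fluorescence, kinetic read; evaluation: baseline-normalised fluorescence change ratio, B-scored; control set: plate-wise positive and negative controls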
MrgX1 antagonist – blocks BAM8-22 activation of human MrgX1 receptor | Q96LB2 | MRGX1-HEK293 calcium flux, Fluo-4, BAM8-22 antagonism; stronger effect = lower value | B-score at 10 µM | 310,000 tested, 1.3% active | AID 588676;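 active means calcium-response B-score plate-corrected more than 3 library SD below zero, starting fluorescence within 5 deviations, no agonist response on first addition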;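 further: peak minus trough fluorescence over baseline after final BAM8-22 challenge near maximal dose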
RGS4 block valid – RGS4 inhibitor validation. shares compounds with RGS4 inh. HEK293 M3R/RGS4, carbachol calcium Fluo-4 fluorescence; carbachol added at its EC20; 0 = buffer wells, 100 = carbachol control. calcium response, % at 10 µM. 1,700 tested, 65% active. AID 492999;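 active means duplicate-averaged calcium response above the buffer-only control mean plus 5 SD of those controls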;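 further: integrated fluorescence ratio F max minus min over baseline F0; higher response in RGS4-induced cells means RGS4 inhibition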
M3R Ca ctr – counter-screen for RGS4 inhibitors: effect in non-induced cells | shares compounds with RGS4 inh | HEK293 M3R non-induced, carbachol calcium Fluo-4; submaximal (EC20) carbachol stimulus; buffer wells 0%, carbachol control wells 100% | activity (percent), % at 10 µM | 1,900 tested, 20% active | AID 493000; call rule not given here;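 further: RGS4 induction absent so cells express M3R without RGS4; higher means more calcium signal and flags a non-specific hit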
M3R basal Ca ctr – second RGS4 inhibitor counter-screen in uninduced cells lacking carbachol; 1,900 tested, 22% active; shares compounds with RGS4 inh; HEK293 M3R/RGS4 non-induced, Fluo-4 calcium, no carbachol; normalised: buffer wells 0%, carbachol wells 100%; calcium response (agonist-mode artifact), % at 10 µM; AID 493001;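 active means duplicate-averaged calcium rise in uninduced cells above buffer wells' mean plus 5 SD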
An asterisk follows results filed as active. The list is not random: actives were taken first. Their share in the collection is about 4.5%.

What do the screens show for `O=C(N/N=C/C(Br)=C/c1ccccc1)c1n[nH]c2c1CCC2`?
RGS4 inh: 5.1*; RGS4 pot: inactive; MrgX1 allo act: inactive; PHOSPHO1 block: 6; MrgX1 agonist: inactive; MrgX1 antagonist: inactive; RGS4 block valid: 18%*; M3R Ca ctr: inactive; M3R basal Ca ctr: inactive

How did N#C/C(=C\c1ccc(Cl)c([N+](=O)[O-])c1)c1ccccn1 do in these assays?
RGS4 inh: 9*; RGS4 pot: inactive; MrgX1 allo act: inactive; PHOSPHO1 block: 39; MrgX1 agonist: inactive; MrgX1 antagonist: inactive; RGS4 block valid: 16%*; M3R Ca ctr: inactive; M3R basal Ca ctr: inactive

What do the screens show for `CO/C=C\C=C/c1nnn(-c2ccc(Cl)cc2)n1`?
RGS4 inh: 7.5*; RGS4 pot: inactive; MrgX1 allo act: inactive; PHOSPHO1 block: -6; MrgX1 agonist: inactive; MrgX1 antagonist: inactive; RGS4 block valid: inactive; M3R Ca ctr: inactive; M3R basal Ca ctr: 8.0%*

Results for Cc1sc(N(C(=O)CCc2ccccc2)c2ccc(C(=O)O)cc2)nc1-c1ccccc1 ?
RGS4 inh: inactive; RGS4 pot: inactive; MrgX1 allo act: inactive; PHOSPHO1 block: 10; MrgX1 agonist: inactive; MrgX1 antagonist: inactive

What do the screens show for `CC(C)CC(=O)/C(=C\c1ccc(Cl)cc1Cl)n1cncn1`?
RGS4 inh: 6.8*; RGS4 pot: inactive; PHOSPHO1 block: 3; RGS4 block valid: 16%*; M3R Ca ctr: inactive; M3R basal Ca ctr: 20%*

How did CC1CCN(C(=O)c2cc3nc(-c4ccccc4)cc(-c4ccccc4)n3n2)CC1 do in these assays?
RGS4 inh: inactive; RGS4 pot: inactive; MrgX1 allo act: inactive; PHOSPHO1 block: 10; MrgX1 agonist: inactive; MrgX1 antagonist: inactive

Results for COc1ccc(NCc2nnc(SCc3ccc(Cl)cc3)n2-c2ccccc2)cc1 ?
RGS4 inh: 8*; RGS4 pot: inactive; MrgX1 allo act: inactive; PHOSPHO1 block: 14; MrgX1 agonist: inactive; MrgX1 antagonist: inactive; RGS4 block valid: 62%*; M3R Ca ctr: 40%*; M3R basal Ca ctr: 38%*

How did O=C1ON=C(c2ccccc2)/C1=C/c1ccccc1 do in these assays?
RGS4 inh: inactive; RGS4 pot: inactive; MrgX1 allo act: inactive; PHOSPHO1 block: 3; MrgX1 agonist: inactive; MrgX1 antagonist: inactive; RGS4 block valid: inactive; M3R Ca ctr: inactive; M3R basal Ca ctr: inactive

How did CCn1nc(NS(=O)(=O)c2ccc([N+](=O)[O-])cc2)c2cc3ccccc3nc21 do in these assays?
RGS4 inh: inactive; RGS4 pot: inactive; MrgX1 allo act: inactive; PHOSPHO1 block: 54; MrgX1 agonist: inactive; MrgX1 antagonist: inactive; M3R Ca ctr: inactive; M3R basal Ca ctr: inactive

Results for Cc1nn2c(-c3ccncc3)ccnc2c1Br ?
RGS4 inh: inactive; RGS4 pot: inactive; MrgX1 allo act: inactive; PHOSPHO1 block: 12; MrgX1 agonist: inactive; MrgX1 antagonist: inactive; RGS4 block valid: inactive; M3R Ca ctr: inactive; M3R basal Ca ctr: inactive

Results for Cc1ccc(-n2ccc(=O)c(C(=O)Nc3ccc(S(=O)(=O)Nc4onc(C)c4C)cc3)n2)cc1 ?
RGS4 inh: inactive; RGS4 pot: inactive; MrgX1 allo act: inactive; PHOSPHO1 block: 13; MrgX1 agonist: inactive; MrgX1 antagonist: inactive; M3R Ca ctr: inactive; M3R basal Ca ctr: inactive

Results for Cc1cc2cc(C(c3nnnn3Cc3ccco3)N3CCc4ccccc4C3)c(=O)[nH]c2cc1C (stereo not drawn) ?
RGS4 inh: inactive; RGS4 pot: inactive; MrgX1 allo act: inactive; PHOSPHO1 block: -42; MrgX1 agonist: inactive; MrgX1 antagonist: inactive; RGS4 block valid: inactive; M3R Ca ctr: inactive; M3R basal Ca ctr: 39%*

What do the screens show for `Cc1ccc(S(=O)(=O)/N=C(\Sc2ccccc2)c2ccccc2)cc1`?
RGS4 inh: 22*; RGS4 pot: inactive; MrgX1 allo act: inactive; PHOSPHO1 block: 42; MrgX1 agonist: inactive; MrgX1 antagonist: inactive; RGS4 block valid: 22%*; M3R Ca ctr: inactive; M3R basal Ca ctr: 26%*
